Test results: ChEMBL document CHEMBL1122162, “Carbocyclic analogue of 3-deazaadenosine: a novel antiviral agent using S-adenosylhomocysteine hydrolase as a pharmacological target” (1982)
Converted amounts (≈) assume the structure as drawn. The source made the active and inactive calls. No cut-off for these calls is given here.

What was measured:
Mus musculus [1] = species: Mus musculus; assay: In vitro antiviral activity against herpes simplex virus type 1 (strain E-377) grown in mouse fibroblasts cells, clone L-929, expressed as virus ration (VR); type: functional, Fibroblast
Mus musculus [2] = species: Mus musculus; assay: Effect in mouse infected with herpes simplex virus type-1; observed effects diminished with time; type: functional, organism-based
Mus musculus [3] = species: Mus musculus; assay: Effect in mouse infected with vaccinia virus; observed effects seen; type: functional, organism-based
Mus musculus [4] = species: Mus musculus; assay: Minimum Inhibitory concentration of the drug required for 50% inhibition of herpes simplex virus type 1 (strain E-377) -induced cytopathogenic effects in infected cell cultures.; type: functional
Mus musculus [5] = species: Mus musculus; assay: Minimum Inhibitory concentration of the drug required for 50% inhibition of vaccinia virus (strain Lederle chorioallantoic) -induced cytopathogenic effects in infected cell cultures.; type: functional
Mus musculus [6] = species: Mus musculus; assay: In vitro antiviral activity against vaccinia virus (strain Lederle chorioallantoic) grown in mouse fibroblasts cells, clone L-929, expressed as VR; type: functional, Fibroblast
Rattus norvegicus [7] = species: Rattus norvegicus; assay: Percent inhibition of oncogenic transformation of HL-23 virus infected rat kidney cells (NRK 153C17) at 0 uM; type: functional
Procedure, shortened: (§1)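 NRK 153 C1 7 rat kidney cells infected with HL-23 virus in the presence of compound at 0–4 μM. Foci were stained with Giemsa and counted per dish on day 5. % inhibition was derived from focus counts relative to the untreated dish.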

Rattus norvegicus [8] = species: Rattus norvegicus; assay: Percent inhibition of oncogenic transformation of HL-23 virus infected rat kidney cells (NRK 153C17) at 0.25 uM; type: functional; procedure, shortened: as §1
Rattus norvegicus [9] = species: Rattus norvegicus; assay: Percent inhibition of oncogenic transformation of HL-23 virus infected rat kidney cells (NRK 153C17) at 1 uM; type: functional; procedure, shortened: as §1
Rattus norvegicus [10] = species: Rattus norvegicus; assay: Percent inhibition of oncogenic transformation of HL-23 virus infected rat kidney cells (NRK 153C17) at 2 uM; type: functional; procedure, shortened: as §1
Rattus norvegicus [11] = species: Rattus norvegicus; assay: Percent inhibition of oncogenic transformation of HL-23 virus infected rat kidney cells (NRK 153C17) at 4 uM; type: functional; procedure, shortened: as §1
Rattus norvegicus [12] = species: Rattus norvegicus; assay: Inhibition of oncogenic transformation expressed as %control cell number on day 3 in HL-23 virus infected rat kidney cells (NRK 153C17) at 0.25 uM; type: functional
Procedure, shortened: (§2)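 Normal rat kidney cells (NRK 153 C1 7) infected with HL-23 virus, a C-type virus isolated from human acute myelogenous leukemia cells, and exposed to compound at 0–4 μM. Cell number determined on day 3 and expressed as % of control.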

Rattus norvegicus [13] = species: Rattus norvegicus; assay: Inhibition of oncogenic transformation expressed as %control cell number on day 3 in HL-23 virus infected rat kidney cells (NRK 153C17) at 0.5 uM; type: functional; procedure, shortened: as §2
Rattus norvegicus [14] = species: Rattus norvegicus; assay: Inhibition of oncogenic transformation expressed as %control cell number on day 3 in HL-23 virus infected rat kidney cells (NRK 153C17) at 1 uM; type: functional; procedure, shortened: as §2
Rattus norvegicus [15] = species: Rattus norvegicus; assay: Inhibition of oncogenic transformation expressed as %control cell number on day 3 in HL-23 virus infected rat kidney cells (NRK 153C17) at 2 uM; type: functional; procedure, shortened: as §2
Rattus norvegicus [16] = species: Rattus norvegicus; assay: Inhibition of oncogenic transformation expressed as %control cell number on day 3 in HL-23 virus infected rat kidney cells (NRK 153C17) at 4 uM; type: functional; procedure, shortened: as §2
Rattus norvegicus [17] = species: Rattus norvegicus; assay: Inhibition of oncogenic transformation was assayed by infecting normal rat kidney cells (NRK 153C17) with HL-23 virus and counting the %control cell number on day 3 at a concentration of 0 uM; type: functional; procedure, shortened: as §2
Rattus norvegicus [18] = species: Rattus norvegicus; assay: Inhibition of oncogenic transformation expressed as number of foci on day 5 in HL-23 virus infected rat kidney cells (NRK 153C17) at 0 uM; type: functional; procedure, shortened: as §1
Rattus norvegicus [19] = species: Rattus norvegicus; assay: Inhibition of oncogenic transformation expressed as number of foci on day 5 in HL-23 virus infected rat kidney cells (NRK 153C17) at 0.25 uM; type: functional; procedure, shortened: as §1
Rattus norvegicus [20] = species: Rattus norvegicus; assay: Inhibition of oncogenic transformation expressed as number of foci on day 5 in HL-23 virus infected rat kidney cells (NRK 153C17) at 0.5 uM; type: functional; procedure, shortened: as §1
Rattus norvegicus [21] = species: Rattus norvegicus; assay: Inhibition of oncogenic transformation expressed as number of foci on day 5 in HL-23 virus infected rat kidney cells (NRK 153C17) at 1 uM; type: functional; procedure, shortened: as §1
Rattus norvegicus [22] = species: Rattus norvegicus; assay: Inhibition of oncogenic transformation expressed as number of foci on day 5 in HL-23 virus infected rat kidney cells (NRK 153C17) at 2 uM; type: functional; procedure, shortened: as §1
Rattus norvegicus [23] = species: Rattus norvegicus; assay: Inhibition of oncogenic transformation expressed as number of foci on day 5 in HL-23 virus infected rat kidney cells (NRK 153C17) at 4 uM; type: functional; procedure, shortened: as §1
Mus musculus [24] = species: Mus musculus; assay: In vitro antiviral activity against herpes simplex virus type 1 (strain E-377) grown in mouse fibroblasts cells, clone L-929, expressed as virus rating (VR); type: functional, Fibroblast
Rattus norvegicus [25] = species: Rattus norvegicus; assay: Percent inhibition of oncogenic transformation of HL-23 virus infected rat kidney cells (NRK 153C17) at 0.5 uM; type: functional; procedure, shortened: as §1
Mus musculus [26] = species: Mus musculus; assay: Effect in mouse infected with herpes simplex virus type-1; observed effects seen; type: functional, organism-based
Mus musculus [27] = species: Mus musculus; assay: Minimum Inhibitory concentration of the drug required for 50% inhibition vaccinia virus (strain Lederle chorioallantoic)-induced cytopathogenic effects in infected cell cultures.; type: functional

Nc1nccc2c1ncn2[C@@H]1O[C@H](CO)[C@@H](O)[C@H]1O
Virus rating (Mus musculus [1]): 0.5

Nc1nccc2c1ncn2[C@@H]1C[C@H](CO)[C@@H](O)[C@H]1O [3-DEAZAARISTEROMYCIN A]
Activity (Mus musculus [2]): + to +/- | Activity (Mus musculus [3]): observed effects seen | MIC (Mus musculus [4]): 238 µg/mL (≈ 901 µM) | MIC (Mus musculus [5]): 1.9 µg/mL (≈ 7.19 µM) | Virus rating (Mus musculus [6]): 2.8 | Inhibition (Rattus norvegicus [7]): 0% | inhibition at 0.25 µM (Rattus norvegicus [8]): 44% | inhibition at 1 µM (Rattus norvegicus [9]): 76% | inhibition at 2 µM (Rattus norvegicus [10]): 92% | inhibition at 4 µM (Rattus norvegicus [11]): 99% | Control cell number (Rattus norvegicus [12]): 100% | Control cell number (Rattus norvegicus [13]): 96% | Control cell number (Rattus norvegicus [14]): 81% | Control cell number (Rattus norvegicus [15]): 71% | Control cell number (Rattus norvegicus [16]): 53% | Control cell number (Rattus norvegicus [17]): 100% | No. of foci per dish (Rattus norvegicus [18]): 115 | No. of foci per dish (Rattus norvegicus [19]): 64 | No. of foci per dish (Rattus norvegicus [20]): 65 | No. of foci per dish (Rattus norvegicus [21]): 28 | No. of foci per dish (Rattus norvegicus [22]): 9 | No. of foci per dish (Rattus norvegicus [23]): 1 | Virus rating (Mus musculus [24]): 1.1 | inhibition at 0.5 µM (Rattus norvegicus [25]): 44%

Nc1ncnc2c1ncn2[C@@H]1O[C@H](CO)[C@@H](O)[C@@H]1O [VIDARABINE]
Activity (Mus musculus [26]): Active | Activity (Mus musculus [3]): Active | MIC (Mus musculus [4]): 2.1 µg/mL (≈ 7.86 µM) | MIC (Mus musculus [27]): 19.2 µg/mL (≈ 71.8 µM) | Virus rating (Mus musculus [6]): 1.2 | Virus rating (Mus musculus [24]): 3.2
